The source of these data is ChEMBL document CHEMBL1156217, “Antioxidant and antiproliferative activities of hydroxyl-substituted Schiff bases” (Bioorg Med Chem Lett, 2010).

The subject of one series is HepG2. Briefly: Growth inhibition of human HepG2 cells after 72 hrs by sulforhodamine B assay. Particulars: HepG2, 72 h. It is filed as functional, cell-based. (In general: The SRB assay estimates cell density from bound dye.)
Series [1] can be described thus: Antioxidant activity assessed as galvinoxyl radical scavenging activity in ethyl acetate by UV-visible spectroscopy. Type of series: functional. The method in brief: (§1)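 The rate constant k (M−1 s−1) came from the slope of pseudo-first-order kobs against compound concentration. Some rates were instead taken from second-order kinetics at a 1/1 compound/GO• ratio. Values are mean±SD of three determinations.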

The nature of series [2]: Antioxidant activity assessed as galvinoxyl radical scavenging activity in methanol by UV-visible spectroscopy. It is filed as functional. The method in brief:
as §1

Series [3] in a line: Antioxidant activity assessed as against AAPH-induced oxidative damage of pBR322 plasmid DNA assessed as single strand breakage at 10 uM by gel electrophoresis. It is filed as functional. The method in brief:
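Supercoiled pBR322 plasmid DNA (100 ng) incubated with AAPH and/or test compound in PBS, pH 7.4, at 37 °C for 60 min. Strand breakage was assessed by agarose gel electrophoresis as conversion of the supercoiled form to open-circular (single-strand break) and linear (double-strand break) DNA.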

Series [4] in a line: Stability in PBS at pH 7.4 by UV-visible spectroscopy. It is filed as physicochemical. The conditions noted are these: buffer.
Series [5] in a line: Stability in PBS at pH 7.4 by UV-visible spectroscopy in presence of HSA. Type of series: physicochemical. The conditions noted are these: buffer.

One may read the pIC50 as the negative decadic logarithm of the IC50, by convention in mol/L. A lower pIC50 goes with a large IC50.

pIC50: −log10 of the molar value. The source made the active and inactive calls. No cut-off for these calls is given here. A value given as a limit tells only on which side of the number the result lay.

With `COc1cc([C@@H]2c3cc4c(cc3[C@@H](O[C@@H]3O[C@@H]5CO[C@@H](C)O[C@H]5[C@H](O)[C@H]3O)[C@H]3COC(=O)[C@H]23)OCO4)cc(OC)c1O` [ETOPOSIDE], the pIC50 with HepG2 was 5.39.

`Oc1ccc(/C=C/c2cc(O)cc(O)c2)cc1` [RESVERATROL]: the Activity in series [1] was determined as 13.4 M⁻¹ s⁻¹; in series [2], 42 M⁻¹ s⁻¹. Also, the pIC50 in the series on HepG2 is 4.10. Moreover, the outcome in series [3] was Active.

Regarding `Oc1ccc(/N=C/c2ccc(O)c(O)c2)cc1`, the values for the Activity in series [1] and in series [2] were 1080 M⁻¹ s⁻¹ and 14800 M⁻¹ s⁻¹, respectively. In the series on HepG2, this compound had a pIC50 of 5.25. In addition, the result in series [3] was Active. Besides, the Stability entry in series [4] is given as “Unstable”; in series [5] it was “Stable”.

Take `Oc1ccccc1/C=N/c1ccccc1` [2-((PHENYLIMINO)METHYL)PHENOL]: the Activity in series [1] was 0.01 M⁻¹ s⁻¹; in series [2], 0.04 M⁻¹ s⁻¹. Further, the pIC50 in the series with HepG2 was < 3.52.

As to `Oc1ccc(/N=C/c2ccccc2)cc1` [4-(BENZYLIDENEAMINO)PHENOL], the values for the Activity in series [1] and in series [2] were 31.9 M⁻¹ s⁻¹ and 120 M⁻¹ s⁻¹, respectively. In the series with HepG2, this compound gave a negative-log IC50 (pIC50) of 3.97.

Regarding `COc1ccc(/N=C/c2ccc(O)cc2)cc1`, the Activity stood at 1.1 M⁻¹ s⁻¹ in series [1] and 2.48 M⁻¹ s⁻¹ in series [2]. In the series with HepG2, the negative logarithm of the IC50 (pIC50) is < 3.52.
